Our source for the yeast fitness values is the RNAGym collection of RNA variant scans (doi:10.1126/science.aae0568).

The chains are these.
B1: tRNA (parent)
chain: GUUCCGUUGGCGUAAUGGUAACGCGUCUCCCUCCUAAGGAGAAGACUGCGGGUUCGAGUCCCGUACGGAACG

Variants at the floor of the assay were thinned out.

Variants of B1 are the subject of this data set. The experiment in a line: yeast fitness relative to wild type (ratio to wild type); higher = fitter; tRNA-Arg(CCU), competitive growth, 37 C, YPD. Summed up:
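Gene amplicons from the start population and from each of six end populations were read by 100-nucleotide paired-end sequencing. Those end populations came from pooled Saccharomyces cerevisiae strains carrying tRNA-Arg(CCU) gene variants at the native locus, competed in YPD at 37°C for 24 hours. Fitness relative to wild type was worked out from changes in genotype frequencies. Genotypes needed ≥ 100 starting reads, and estimates < 0.5 were set to 0.5.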
On to U2G C5U A15U G17A U47G C49G C60G A70U, for which the yeast fitness is not above 0.5.

Consider G23C G68U, for which the yeast fitness stood at 0.64.

For G17A C31A, the yeast fitness stood at 0.706.

For G48A U53G, the yeast fitness turned out to be 0.599.

As for A15C C31A U35C A45U, the yeast fitness was not above 0.5.

In the case of C11A U26C C29G C31U, the yeast fitness was 0.655.

For the variant U16G C31U A42U, the yeast fitness amounted to 0.522.

As to G23A G39C, the yeast fitness was determined as 0.752.

For U3C C31U G52A, the yeast fitness came out at 0.671.

G18C G50A: the yeast fitness turned out to be 0.609.

On to C5U A57U, for which the yeast fitness was determined as 0.663.

Take C24G C31U C34U C49U A69C: the yeast fitness is not above 0.5.

Regarding U8A C24A U28C C61U U64A A69G, the yeast fitness was not above 0.5.

Regarding A14C U59C, the yeast fitness was found to be 0.687.

Consider G17C G58C C62U, for which the yeast fitness is not above 0.5.

Turning to U3A G6A C31U A40C, the yeast fitness is not above 0.5.

For C5U A14C U19C, the yeast fitness was found to be 0.528.

Take G38A A43C A65C: the yeast fitness was not above 0.5.

As to C30U C31U G41C A45G C49U C66U A69G, the yeast fitness is not above 0.5.

On to U16G A36C G39C G63A A65U, for which the yeast fitness is not above 0.5.

C4U C46G: the yeast fitness is 0.981.

Regarding U2C U13A, the yeast fitness is 0.805.

In the case of C24U A42U C46A C55U C61G A69C, the yeast fitness is not above 0.5.

For the variant U26C A45G C55A C66U, the yeast fitness came to 0.701.

Consider G25C A40C G63A, for which the yeast fitness is 0.69.

On to C5A G6A U7A A43U G44A C46A, for which the yeast fitness is 0.691.

Regarding C5A C11A C30U C31A G58A G67C, the yeast fitness stood at 0.548.

With G63A A69G, the yeast fitness worked out at 0.878.

On to C5G C11U C22A, for which the yeast fitness is not above 0.5.

Take G25C A40C C62A: the yeast fitness was 0.675.

Turning to C4G C27G C46G U54C, the yeast fitness came out at 0.64.

As to C29A A37G G67C, the yeast fitness was 0.62.

With U19C C24U C30A, the yeast fitness is 0.631.

As for U7A C55U C61A, the yeast fitness was 0.508.

Turning to C5U C30G U64A, the yeast fitness was found to be 0.578.

For A21G C34G G56A C66G, the yeast fitness was not above 0.5.

On to G17A A57G, for which the yeast fitness stood at 0.906.

As to G17A G18A C61A, the yeast fitness was not above 0.5.

As for U47C G58C, the yeast fitness came to 0.971.

Turning to C22A G41C A65C, the yeast fitness is not above 0.5.

Consider U8A G10U C22U A37G, for which the yeast fitness was found to be 0.511.

In the case of C30A C46A, the yeast fitness is 1.

On to C24G C34U A45C, for which the yeast fitness was not above 0.5.

C4U C24A A57G G68C: the yeast fitness was not above 0.5.

For G6A U28G C34U, the yeast fitness was not above 0.5.

Consider U3A G23A A70G, for which the yeast fitness amounted to 0.561.

Regarding C5A A14U U53A U59G, the yeast fitness turned out to be 0.597.

Turning to C31A C33G A36U C60U U64G A65U A69C, the yeast fitness was not above 0.5.

In the case of U2A C22A A40C C46G U59A C60U C61G, the yeast fitness is not above 0.5.

For A14C C30A A36G C62U G63A A70U, the yeast fitness was not above 0.5.

With C4U G9C A69C, the yeast fitness was found to be 0.594.

As for U3A G6A A14U C33G, the yeast fitness is not above 0.5.

As for A37U A45U U47C C62G, the yeast fitness is not above 0.5.

With G44C G58A, the yeast fitness is 1.02.

In the case of U35A C49G C66G, the yeast fitness was not above 0.5.

On to C4G G51C U64A, for which the yeast fitness was not above 0.5.

Regarding C22U C49U, the yeast fitness was determined as 0.816.

As for C11G A14U A43U G48A, the yeast fitness is not above 0.5.

As for U7C A37C A40C A45U A57C A70C, the yeast fitness was not above 0.5.

As to C5U U26G, the yeast fitness was found to be 0.969.

Consider A14C C30U A37C, for which the yeast fitness came to 0.552.

As to C4G G12C U35A C49G C66U, the yeast fitness came out at 0.658.

On to A20C G25A C31G C33U C34U G41C C60A C66U, for which the yeast fitness was not above 0.5.

Turning to A14C U16G C29U U54C, the yeast fitness was not above 0.5.

For C4G A42C G50A, the yeast fitness was not above 0.5.

Take C4U A20G C61A: the yeast fitness was 0.512.

As to A15C G17A G38C C62U, the yeast fitness was not above 0.5.

In the case of A21C A36U, the yeast fitness was found to be 0.54.

As for U16A G41A, the yeast fitness was determined as 1.1.

For the variant G18A A36C, the yeast fitness was determined as 0.503.

For C4U U26A A45C, the yeast fitness turned out to be 0.53.

Regarding A42G A57U G67C, the yeast fitness was not above 0.5.

For the variant G9A C27U G41C, the yeast fitness stood at 0.618.

Regarding A43C G68U, the yeast fitness amounted to 0.868.

C24U U53A: the yeast fitness is 0.626.

As to A21G C66U, the yeast fitness was found to be 0.858.

For A40C G51A C61U A69C, the yeast fitness turned out to be 0.618.

For C49G A57C A70G, the yeast fitness turned out to be 0.552.

Turning to C5U C31A, the yeast fitness was found to be 0.688.

Regarding A15G C29A C34G, the yeast fitness is not above 0.5.

As to C11G G25A A45C, the yeast fitness is not above 0.5.

Turning to U2A U8A U47A A69U, the yeast fitness was not above 0.5.

Consider C5G A14U G23C C33A, for which the yeast fitness was not above 0.5.

On to G44C G50C A57G A65C, for which the yeast fitness amounted to 0.561.

Consider C4U C22U C33U, for which the yeast fitness amounted to 0.565.

Consider U7A G17A C30A A65C, for which the yeast fitness was not above 0.5.

C4U C11U C22G C61A: the yeast fitness was not above 0.5.

As for U3C C34G A40C A43U, the yeast fitness was not above 0.5.

Regarding G10A U19A A42G U64A, the yeast fitness was 0.612.

As to G18C C62A C66A, the yeast fitness is not above 0.5.

As for U3C U8A, the yeast fitness is 0.639.

Consider U3C A21C A45C C49U, for which the yeast fitness was 0.532.

On to C5G A15U C29G, for which the yeast fitness is not above 0.5.

On to U8A A36U C55G G58A U59C A69C, for which the yeast fitness was not above 0.5.

For C27U G38C A40C A42C, the yeast fitness is not above 0.5.

With U26A G58U, the yeast fitness was determined as 1.03.

Consider G10A A36C, for which the yeast fitness is not above 0.5.

Consider C5A U16G A20G C29G, for which the yeast fitness was found to be 0.601.

On to C4A A36C A57G A65U, for which the yeast fitness is not above 0.5.

On to G12C G17A A20U C34A A42C G48A C62U, for which the yeast fitness was not above 0.5.

On to A14U A42G, for which the yeast fitness was 0.529.

With U64C A70C, the yeast fitness came to 0.967.

Consider G12C C60A, for which the yeast fitness worked out at 0.588.

Turning to U47A C49G, the yeast fitness was 0.767.

Take G39C G48C G63C C66G: the yeast fitness is not above 0.5.

Take C11G C66A: the yeast fitness was not above 0.5.

With A21U C62U C66G, the yeast fitness was not above 0.5.

As to A14G U32G A45G A69U, the yeast fitness was not above 0.5.

Take C22U A40U A43U C46U C55U A65U: the yeast fitness was not above 0.5.

In the case of A21C C30G A69C, the yeast fitness was found to be 0.542.

In the case of C4G G12C C46U, the yeast fitness is not above 0.5.

As to U16G G41C A45U G51A C61U A70C, the yeast fitness was 0.639.

Turning to C24G C34U U35A C55U, the yeast fitness is not above 0.5.

U7A C30G A57U G58A: the yeast fitness was not above 0.5.

Regarding A45G C61U, the yeast fitness is 1.03.

G10A A36C C62G: the yeast fitness is not above 0.5.

With U19G C22U A70U, the yeast fitness was 0.746.

Regarding G6A G23C C60A, the yeast fitness worked out at 0.573.

On to A15G G17A G48A, for which the yeast fitness came to 0.681.

As for C24U U47A G48C U54G A65C, the yeast fitness was not above 0.5.

For U8G C30A G50C C62U G67U, the yeast fitness is not above 0.5.

As to A37C A40U G51A, the yeast fitness stood at 0.538.

For the variant U7C C30U, the yeast fitness turned out to be 0.826.

As for G41C A65C, the yeast fitness amounted to 0.794.

Regarding A20U U47G G52C, the yeast fitness is not above 0.5.

With C29G U32C G51A, the yeast fitness worked out at 0.723.

As for C5U C11G A15U U32A U35G C55A C61G, the yeast fitness was not above 0.5.

On to A15U G25C G68A, for which the yeast fitness was not above 0.5.

With C5U C34A A57G, the yeast fitness was not above 0.5.

Consider G52A A57C A65C, for which the yeast fitness came out at 0.647.

Regarding C5U U16G A20C A21G C30U, the yeast fitness is not above 0.5.

For the variant C30U A37C C60U, the yeast fitness was found to be 0.548.

For C5A C22U G39A A45C, the yeast fitness is not above 0.5.

As for A45C U54A C66U, the yeast fitness is not above 0.5.

For the variant G39C G48C A69C, the yeast fitness is 0.57.

On to A14C A45U G50C C66G, for which the yeast fitness was not above 0.5.

Consider C31A C55G, for which the yeast fitness came to 0.529.

With C5G U32C A45G C46A, the yeast fitness was found to be 0.907.

Consider G10A G23C G52A, for which the yeast fitness was found to be 0.565.

On to G9A U26A, for which the yeast fitness was 0.837.

With U3C C49A, the yeast fitness was found to be 0.599.

With C4G A45U, the yeast fitness is 0.91.

For the variant A15U C30U, the yeast fitness was determined as 0.859.

Regarding C4A C27U U28G C33G A36G G50C C66U, the yeast fitness is not above 0.5.

For C11G U35A C62A C66G, the yeast fitness is not above 0.5.

U7A A14U A15C U32C C46U G51C: the yeast fitness is not above 0.5.

On to A15G C24G U28A G52C A65C, for which the yeast fitness was not above 0.5.

For the variant G23C C27G A45G G52A, the yeast fitness amounted to 0.57.

Take A40G G51C A57U: the yeast fitness was not above 0.5.

For the variant G6A G12A C22A, the yeast fitness stood at 0.603.

For G41A C66A, the yeast fitness worked out at 0.687.

Consider U32A A36U C62U, for which the yeast fitness was not above 0.5.

Regarding C4G C31A C33G G51C G52A C60G, the yeast fitness was not above 0.5.

As for C5U A45G G67A, the yeast fitness came to 0.743.

Consider U7C A40G A42G G48A G56C, for which the yeast fitness is not above 0.5.

Regarding G23A A42U C61A, the yeast fitness was not above 0.5.

For A15C C29U G68C, the yeast fitness is not above 0.5.

As to C31G C33U A37C, the yeast fitness was not above 0.5.

For the variant G6C C33G C34U U64A, the yeast fitness stood at 0.684.

With G18A U26G A42U A65G C66G G68A, the yeast fitness was not above 0.5.

For C29U C31A, the yeast fitness stood at 0.609.

U26A C30U A42C C46U A65G: the yeast fitness worked out at 0.859.

With C29U G68C, the yeast fitness came out at 0.898.

Consider U35A A37G A43C U54C, for which the yeast fitness was not above 0.5.

Consider G10C C29A C33A C62U, for which the yeast fitness was 0.6.

For C24U C33U C61A A69U, the yeast fitness is not above 0.5.

Regarding C22A C30U C49U C66U, the yeast fitness worked out at 0.601.
